Screening data deposited in PubChem BioAssay by several laboratories.
Hits are enriched below; roughly 1.5% of the tested compounds scored in any of these assays.
AP complement = alternative pathway complement inhibition, orthogonal assay | Human serum alternative complement pathway, LPS-coated ELISA, C3 deposition; tested in compound mixtures | inhibition, % at 5 µM | hit rate 0.08% among 62,000;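 active = inhibition above 30% in each of the two pooled mixtures holding the compound, so the lower value exceeds 30%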;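 note: 0% = serum in Mg-EGTA without compound and 100% = EDTA serum blank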
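Test system: human serum complement alternative pathway, C3 deposition onto LPS / Medium: Mg2+-EGTA GVB++ buffer containing human serum at 1:15 dilution / Probe or stimulus: Plate-bound LPS / Times: 1 h at 37 °C / Signal: ELISA with HRP anti-human C3 antibody, TMB substrate, absorbance 450 nm / Measure: percent inhibition / Repeats: two pool placements per compound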
Plk1 PBD FP = inhibitors of human Plk1 polo box domain binding; Plk1 PBD phosphopeptide binding, fluorescence polarization; inhibition, %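 (tested at about 20 µM)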; hit rate 0.13% among 97,000; in the data active = inhibition above about 34%, passing the limit was not always enough
Target sequence (P53350 whole entry, looked up, the tested form may be a part): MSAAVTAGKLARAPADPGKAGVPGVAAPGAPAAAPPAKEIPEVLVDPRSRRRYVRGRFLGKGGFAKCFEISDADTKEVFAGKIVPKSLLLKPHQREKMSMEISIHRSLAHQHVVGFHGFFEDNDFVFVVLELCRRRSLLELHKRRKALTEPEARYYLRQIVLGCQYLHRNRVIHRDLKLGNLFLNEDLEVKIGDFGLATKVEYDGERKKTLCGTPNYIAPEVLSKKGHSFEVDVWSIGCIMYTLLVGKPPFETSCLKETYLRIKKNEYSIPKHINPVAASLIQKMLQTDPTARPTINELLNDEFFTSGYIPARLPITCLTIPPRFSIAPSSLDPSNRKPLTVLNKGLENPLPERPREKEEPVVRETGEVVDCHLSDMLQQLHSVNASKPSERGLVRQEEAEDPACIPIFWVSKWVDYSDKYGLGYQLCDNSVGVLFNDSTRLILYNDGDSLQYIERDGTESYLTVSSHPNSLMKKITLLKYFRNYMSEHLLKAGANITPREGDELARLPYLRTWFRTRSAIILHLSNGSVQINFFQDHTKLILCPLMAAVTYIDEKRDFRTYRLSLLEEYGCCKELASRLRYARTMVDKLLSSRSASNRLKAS
HePTP inhibitor = inhibitors of human HePTP phosphatase. P35236. recombinant HePTP phosphatase activity, OD absorbance. inhibition, % at 20 µM. hit rate 0.64% among 110,000; in the data active = inhibition above about 50%;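 note: plate controls were vehicle for no effect and reference inhibitor for full effect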
Pyk2 oligo antag = antagonists of human Pyk2 oligomerization; Q293 cells, Pyk2 FERM NanoBiT luminescence; active compounds read low; hit rate 0.83% among 99,000; z-score (the deposit names both 25 µM and 10 µM); AID 1347419;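 active = Z-score of -3 or lower, scaled per plate to the spread of control and sample wells; inactive = z-score above -3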;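 note: negative z-score means lost luminescence so less FERM oligomerization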
HEK293 NFkB inh = lowers PMA/ionomycin-induced NF-kB signal in HEK293 cells | inhibition, % at 3 µM | hit rate 0.21% among 62,000 | HEK-293 NF-kB luciferase reporter, luminescence;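 active = inhibition above the mean of all tested compounds plus 3 SD, cut at about 40% in these data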;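 note: 0% = stimulated DMSO wells and 100% = 10 µM reference inhibitor 5653914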
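System: NF-kB luciferase reporter HEK-293 cells | Replication: Single test | Control set: DMSO vs reference inhibitor | Evaluation: % inhibition | Schedule: 1 h pretreatment, 16 h stimulation, 37 °C | Probe or stimulus: PMA with ionomycin | Compound dosing: One dose, 3 µM | Detection: Luciferase luminescence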
PLK1 kinase inh = inhibitors of human PLK1 kinase; recombinant PLK1 kinase, TR-FRET peptide phosphorylation; P53350; inhibition, % at 10 µM; hit rate 0.53% among 97,000;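 active = inhibition of 50% or more in the single-concentration screen; inactive = inhibition below 50%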;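 note: 0% = DMSO max control and 100% = H-89 dihydrochloride min control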
Numbers without * were called inactive; · = no result given.

SMILES	AP complement	Plk1 PBD FP	HePTP inhibitor	Pyk2 oligo antag	HEK293 NFkB inh	PLK1 kinase inh
O=Cc1ccc(-c2nc3c4ccccc4ccn3c2C=O)o1	·	·	-14.1	·	·	·
O=[N+]([O-])c1cc(S(=O)(=O)Nc2ccc(Cl)cc2)ccc1Cl	·	·	-13.1	·	·	·
CC1=C(C(=O)OCc2ccc3c(c2)OCO3)C(c2ccccc2OCc2ccccc2)NC(=O)N1 (centres undefined)	·	-9.1	·	-3.23*	·	5.5
CCC(=O)Nc1sc2c(c1C(N)=O)CCC2	18.2	-20.2	-11.7	0.66	10.0	5.0
O=C(Nc1ccccc1C(=O)Nc1ccccc1Cl)c1ccco1	·	·	4.5	·	·	·
CCc1ccc(C2(c3ccc(CC)cc3)CC2C(=O)Nc2nccs2)cc1 (centres undefined)	·	·	-6.3	·	·	·
c1cncc(C2Nc3ccccc3-c3nc4ccccc4n32)c1 (centres undefined)	15.2	12.5	5.0	-3.28*	-21.4	-39.5
Cn1c(C(=O)N2CCN(c3ccc(Cl)cc3)CC2)cc2c(=O)[nH]c3ccccc3c21	12.0	16.4	4.0	-0.45	-10.5	51.5*
CCCC(c1nnnn1Cc1cccs1)N1CCN(c2nc3ccccc3s2)CC1 (centres undefined)	-3.6	22.5	-1.0	-3.49*	18.3	-16.1
O=C(N/N=C/c1nc2ccccc2n1Cc1ccccc1)c1ccccc1	·	·	7.0	·	·	·
CC(C)n1cnc2cc(NCc3ccccn3)ccc21	·	-13.3	·	-0.73	·	-5.3
CN1CCN(C(=O)Nc2cccc3ccccc23)CC1	17.0	13.0	0.7	-0.43	10.2	-8.5
O=C(c1sc2ccccc2c1Cl)N1CCN(Cc2ccccc2)CC1	·	·	102.7*	·	·	·
O=C(c1ccc([N+](=O)[O-])cc1Cl)N1CCC(Cc2ccccc2)CC1	·	·	1.5	·	·	·
CCCCSc1nnc(-c2c[nH]c3ccccc23)n1C	21.7	-18.1	-1.9	·	-10.0	68.8*
COC(=O)c1ccc(-n2c(C)cc(/C=C3\SC(=S)NC3=O)c2C)cc1	·	·	-9.1	·	·	·
O=S(=O)(CCSc1nc2ccccc2o1)c1nc2ccccc2s1	-0.8	-14.6	-13.0	-3.12*	19.5	-3.8
COc1ccc2c(c1)C1C=CCC1C(C(=O)O)N2 (centres undefined)	·	·	102.4*	·	·	·
Cn1c(SCC(=O)N/N=C/c2c(Cl)cccc2Cl)nc2ccccc21	·	·	-18.3	·	·	·
CN(C1CCCCC1)S(=O)(=O)c1ccc2c(c1)c(=O)c(C(=O)NCCN1CCCC1)cn2C	22.4	-0.7	-2.2	·	10.0	61.8*
CCCn1c(-c2cccnc2Cl)nc2cc(Cl)c(Cl)cc21	·	1.4	·	-3.68*	·	-7.2
CN(c1cccc(NC(=O)Cc2ccccc2)c1)S(C)(=O)=O	2.1	8.1	6.1	-0.35	14.6	-9.1
COc1ccc(NC(=O)c2ccc(Nc3nnc(C)c4ccccc34)cc2)cc1	·	·	59.7*	·	·	·
CCCCNS(=O)(=O)c1ccc2nc(SCC(=O)Nc3sccc3C#N)[nH]c2c1	5.5	21.3	7.9	-3.72*	16.1	-7.0
O=C(CC(c1ccccc1)c1ccccc1O)N1CCNCC1 (centres undefined)	·	·	-11.1	·	·	·
SMILES	AP complement	Plk1 PBD FP	HePTP inhibitor	Pyk2 oligo antag	HEK293 NFkB inh	PLK1 kinase inh
CCOc1cc(CNc2cccc3ccccc23)cc(Br)c1OCC(=O)NC(C)(C)C	·	-0.7	·	-3.74*	·	-15.0
C=CCN1C(=O)/C(=C\c2ccc(-c3cccc(C(=O)O)c3)o2)C(=O)NC1=S	·	·	95.7*	·	·	·
CN(C)c1ccc(-c2nn3c(C4CCCCC4)nnc3s2)cc1	12.8	-19.6	-0.1	-3.64*	1.2	-13.3
CCc1cccc(NC(=O)Cc2ccccc2)c1	·	·	101.6*	·	·	·
COc1ccc(C(=O)NNC(=O)c2ccc(OC)cc2OC)cc1	·	·	2.1	·	·	·
COc1cc(C2NC(=O)NC(C)=C2C(=O)OCc2ccc3c(c2)OCO3)cc(Br)c1O (centres undefined)	·	·	7.1	·	·	·
COc1cccc(/C=C2\C(=O)N(c3cccc(C(=O)O)c3)N=C2C)c1	·	·	65.7*	·	·	·
COc1ccc(/C=C2/SC(=Nc3ccccc3)NC2=O)cc1O	·	·	1.6	·	·	·
Cc1ccc(-c2nc3ccc(C(=O)O)cc3nc2-c2ccc(C)cc2)cc1	·	10.2	·	-3.28*	·	-7.1
CCN(CC)c1nc(N)c2c(N)n(-c3ccccc3C)c(=S)c(C#N)c2c1C#N	2.9	31.2	6.3	-3.73*	4.6	-12.6
CCOC(=O)CSc1nnc(-c2c[nH]c3ccccc23)n1CC	16.6	-15.7	2.7	·	1.9	67.7*
O=C(O)c1cc(S(=O)(=O)O)ccc1O	1.7	19.3	-3.8	1.23	20.3	-16.7
